Calls of active or inactive are those of the source. The rule behind the calls is not given here.
Columns and labels:
[1] = Cytotoxicity against human MT4 cells assessed as cell viability after 5 days by MTT assay; format: cell-based
In short: (§1)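 Compounds added at start in serial 5-fold dilutions, triplicate wells, to mock- and virus-infected cells (100-300 CCID50 per well). After 5 days, viability by MTT reduction (OD540). Mean ± SD, at least two experiments.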

[2] = test system: Human immunodeficiency virus 1; experiment: Antiviral activity against HIV1 3B infected in human MT4 cells assessed as protection against virus-induced cytopathic effect after 5 days by MTT assay; format: functional, organism-based; conditions: Human immunodeficiency virus 1, 3B, MT4, 120 h
In short: as §1, with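 “MT-4 cells in RPMI 1640 with 10% heat-inactivated FCS, resuspended at 6 x 10^5 cells/ml. Compounds” for “Compounds”, “(OD540). […]” for “(OD540).”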

[3] = test system: Human immunodeficiency virus 1; experiment: Antiviral activity against HIV1 3B infected in human MT4 cells assessed as inhibition of viral replication by measuring p24 Ag production at 2 ug/ml measured at 31 hrs post infection by ELISA; format: functional, organism-based
In short: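 MT-4 cells infected with HIV-1 IIIB at m.o.i. 0.5, 1 h adsorption, then seeded at 45,000 cells/well at 37°C. Compound added at times from 0 to 25 h post-infection. Read-out was p24 in supernatant by ELISA at 31 h post-infection.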

[4] = test system: Human immunodeficiency virus 2; experiment: Antiviral activity against HIV2 ROD infected in human MT4 cells assessed as protection against virus-induced cytopathic effect after 5 days by MTT assay; format: functional, organism-based; conditions: Human immunodeficiency virus 2, ISOLATE ROD, MT4, 120 h
In short: as §1, with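 “MT-4 cells in RPMI 1640 with 10% heat-inactivated FCS, resuspended at 6 x 10^5 cells/ml. Compounds” for “Compounds”, “(OD540). […]” for “(OD540).”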

HuT78 = experiment: Inhibition of NCp7 of HIV1 3B persistently infected in HUT78 cells assessed as accumulation of unprocessed Gag polyprotein after 43 hrs by Western blot analysis; format: cell-based; conditions: Human immunodeficiency virus 1
In short: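 Washed HuT-78(IIIB) cells (2x10^5 in 1 ml) treated with compound for 43 h at 37°C. Virions pelleted from clarified supernatant (36,670 g, 2 h, 4°C), lysed, run on SDS-PAGE and transferred to PVDF. Blot probed with mouse anti-p24 (1:5000), then HRP anti-mouse (1:2500), with chemiluminescent detection.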

[5] = Selectivity index, ratio of CC50 for human MT4 cells to EC50 for HIV1 3B; format: toxicity, cell-based; conditions: read-out: Ratio CC50/EC50; in short: as §1
[6] = Selectivity index, ratio of CC50 for human MT4 cells to EC50 for HIV-2 ROD; format: toxicity, cell-based; conditions: read-out: Ratio CC50/EC50; in short: as §1
[7] = Selectivity index, ratio of CC50 for human HUT78 cells to EC50 for HIV1 3B; format: toxicity, cell-based; conditions: read-out: Ratio CC50/EC50
In short: (§2)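 Chronically HIV-1 IIIB-infected HuT-78 cells washed four times in PBS to remove free virions and seeded at 2 × 10^5 cells/well with 7 serial 5-fold compound dilutions for 43 h at 37°C. Supernatant p24 measured by ELISA. Cytotoxicity was run in parallel by MTT plus microscopy. SI = CC50/EC50. Mean ± SD, ≥2 experiments.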

[8] = test system: Human immunodeficiency virus 1; experiment: Antiviral activity against HIV1 3B persistently infected in HUT78 cells assessed as reduction of p24 production after 43 hrs by ELISA; format: functional, organism-based; conditions: Human immunodeficiency virus 1, 3B, HuT78, 43 h; in short: as §2
[9] = Cytotoxicity against human HUT78 cells assessed as reduction in cell viability after 5 days by MTT assay; format: cell-based
[10] = Antiviral activity against nevirapine-resistant SIV mac251 infected in human MT4 cells; format: functional, cell-based; conditions: Simian immunodeficiency virus
In short: (§3)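 MT-4 cells in RPMI 1640 with 10% heat-inactivated FCS were infected at the start of the experiment, with compound added across serial 5-fold dilutions in triplicate wells. Cells were seeded at 6 x 10^5 cells/ml. After 5 days, protection against virus-induced cytopathic effect was read by MTT reduction at OD540. […] Values are means ± SD of at least two experiments.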

[11] = test system: Human immunodeficiency virus 1; experiment: Antiviral activity against ritonavir-resistant HIV1 3B/RIT infected in human MT4 cells; format: functional, organism-based; conditions: Human immunodeficiency virus 1, 3B/RIT; in short: as §3
[12] = test system: Human immunodeficiency virus 1; experiment: Antiviral activity against ritonavir-resistant HIV1 B12 harboring […] L10I/I15V/I54V/L63P/V82A/I85V mutant infected in human MT4 cells; format: functional, organism-based; conditions: Human immunodeficiency virus 1, B12, MT4; in short: as §3
[13] = test system: Human immunodeficiency virus 1; experiment: Antiviral activity against NNRTI-resistant HIV1 RES056 harboring reverse transcriptase K103N/181C double mutant infected in human MT4 cells; format: functional, organism-based; conditions: Human immunodeficiency virus 1, RES056, MT4; in short: as §3
[14] = test system: Human immunodeficiency virus 1; experiment: Antiviral activity against NRTI/NNRTI-resistant HIV1 L6 harboring reverse transcriptase V75I/F77L/K103N/F116Y/Q151M/M184V mutant infected in human MT4 cells; format: functional, organism-based; conditions: Human immunodeficiency virus 1, L6, MT4; in short: as §3
[15] = test system: Human immunodeficiency virus 1; experiment: Antiviral activity against AZT-resistant HIV1 ADP/141 harboring reverse transcriptase D67N/K70R/T215F/K219Q mutant infected in human MT4 cells; format: functional, organism-based; conditions: Human immunodeficiency virus 1, ADP/141, MT4; in short: as §3

## C[C@H](NC(=O)c1ccccc1[Se][Se]c1ccccc1C(=O)N[C@@H](C)C(=O)O)C(=O)O
[1]
  CC50 at 120 h: 138 µM
[2]
  EC50: 10.3 µM
[3]
  inhibition: Active
[4]
  EC50: 5.38 µM
HuT78
  inhibition: Dose-dependent effect
[5]
  selectivity ratio: 13
[6]
  selectivity ratio: 26

## NS(=O)(=O)c1ccc(OC(=O)c2ccccc2[Se][Se]c2ccccc2C(=O)Oc2ccc(S(N)(=O)=O)cc2)cc1
[1]
  CC50 at 120 h: 18.6 µM
[2]
  EC50: > 18.6 µM
[3]
  inhibition: Active
[4]
  EC50: > 18.6 µM
HuT78
  inhibition: Dose-dependent effect
[5]
  selectivity ratio: < 1
[6]
  selectivity ratio: < 1

## NS(=O)(=O)c1ccc(NC(=O)c2ccccc2[Se][Se]c2ccccc2C(=O)Nc2ccc(S(N)(=O)=O)cc2)cc1
[1]
  CC50 at 120 h: 17.4 µM
[2]
  EC50: 2.82 µM
[7]
  selectivity ratio: > 4
[3]
  inhibition: Active
[4]
  EC50: 3.03 µM
HuT78
  inhibition: Dose-dependent effect
[8]
  EC50: 8.25 µM
[5]
  selectivity ratio: 6
[9]
  CC50 at 120 h: > 35 µM
[6]
  selectivity ratio: 6

## CCOC(=O)CC[C@H](NC(=O)c1ccccc1[Se][Se]c1ccccc1C(=O)N[C@@H](CCC(=O)OCC)C(=O)OCC)C(=O)OCC
[1]
  CC50 at 120 h: 2.8 µM
[2]
  EC50: ≥ 0.67 µM
[3]
  inhibition: Active
[4]
  EC50: ≥ 0.72 µM
[5]
  selectivity ratio: ≤ 4
[6]
  selectivity ratio: ≤ 4

## O=C(O)C[C@H](NC(=O)c1ccccc1[Se][Se]c1ccccc1C(=O)N[C@@H](CC(=O)O)C(=O)O)C(=O)O
[1]
  CC50 at 120 h: 151 µM
[2]
  EC50: > 151 µM
[3]
  inhibition: Active
[4]
  EC50: > 151 µM
HuT78
  inhibition: Dose-dependent effect
[5]
  selectivity ratio: < 1
[6]
  selectivity ratio: < 1

## CC[C@H](C)[C@H](NC(=O)c1ccccc1[Se][Se]c1ccccc1C(=O)N[C@H](C(=O)OC)[C@@H](C)CC)C(=O)OC
[1]
  CC50 at 120 h: 2.99 µM
[2]
  EC50: 0.84 µM
[3]
  inhibition: Active
[4]
  EC50: ≥ 1.25 µM
[5]
  selectivity ratio: 4
[6]
  selectivity ratio: ≤ 2

## COC(=O)[C@H](C)NC(=O)c1ccccc1[Se][Se]c1ccccc1C(=O)N[C@@H](C)C(=O)OC
[1]
  CC50 at 120 h: 15.8 µM
[2]
  EC50: 3.17 µM
[3]
  inhibition: Active
[4]
  EC50: 1.94 µM
[5]
  selectivity ratio: 5
[6]
  selectivity ratio: 8

## CC(C)c1nc(CN(C)C(=O)N[C@H](C(=O)N[C@@H](Cc2ccccc2)C[C@H](O)[C@H](Cc2ccccc2)NC(=O)OCc2cncs2)C(C)C)cs1 [RITONAVIR]
[10]
  EC50: 140 nM
[2]
  EC50: 0.09 µM
[3]
  inhibition: Active
[4]
  EC50: 0.14 µM
[11]
  EC50: 2770 nM
HuT78
  inhibition: Dose-dependent effect
[12]
  EC50: 1280 nM
[8]
  EC50: 29 µM

## NS(=O)(=O)c1ccc(NC(=O)c2ccccc2SSc2ccccc2C(=O)Nc2ccc(S(N)(=O)=O)cc2)cc1
[1]
  CC50 at 120 h: 10.5 µM
[2]
  EC50: 3.04 µM
[7]
  selectivity ratio: 6.9
[4]
  EC50: 0.56 µM
[8]
  EC50: 2.66 µM
[5]
  selectivity ratio: 6
[9]
  CC50 at 120 h: 18.4 µM
[6]
  selectivity ratio: 30

## CCOC(=O)CNC(=O)c1ccccc1[Se][Se]c1ccccc1C(=O)NCC(=O)OCC
[1]
  CC50 at 120 h: 6.26 µM
[2]
  EC50: 0.91 µM
[3]
  inhibition: Active
[4]
  EC50: 0.74 µM
[5]
  selectivity ratio: 7
[6]
  selectivity ratio: 9

## O=C(O)CNC(=O)c1ccccc1SSc1ccccc1C(=O)NCC(=O)O
[1]
  CC50 at 120 h: 58.1 µM
[2]
  EC50: > 58.1 µM
[3]
  inhibition: Active
[4]
  EC50: > 58.1 µM
[5]
  selectivity ratio: < 1
[6]
  selectivity ratio: < 1

## O=C(O)[C@@H]1CCCN1C(=O)c1ccccc1[Se][Se]c1ccccc1C(=O)N1CCC[C@H]1C(=O)O
[1]
  CC50 at 120 h: 152 µM
[2]
  EC50: > 152 µM
[3]
  inhibition: Active
[4]
  EC50: > 152 µM
HuT78
  inhibition: Dose-dependent effect
[5]
  selectivity ratio: < 1
[6]
  selectivity ratio: < 1

## CC1CNC(=O)c2ccccc2SSc2ccccc2C(=O)N1 (stereo unspecified)
[7]
  selectivity ratio: > 54
HuT78
  inhibition: Dose-dependent effect
[8]
  EC50: > 7.5 µM
[9]
  CC50 at 120 h: > 7.5 µM

## COC(=O)[C@@H]1CCCN1C(=O)c1ccccc1[Se][Se]c1ccccc1C(=O)N1CCC[C@H]1C(=O)OC
[1]
  CC50 at 120 h: 10.1 µM
[2]
  EC50: ≥ 4.32 µM
[3]
  inhibition: Active
[4]
  EC50: 4.56 µM
[5]
  selectivity ratio: ≤ 2
[6]
  selectivity ratio: 2

## NS(=O)(=O)c1ccc(NC(=O)c2cccnc2[Se][Se]c2ncccc2C(=O)Nc2ccc(S(N)(=O)=O)cc2)cc1
[1]
  CC50 at 120 h: 19.2 µM
[2]
  EC50: 3.77 µM
[3]
  inhibition: Active
[4]
  EC50: ≥ 3.11 µM
HuT78
  inhibition: Dose-dependent effect
[5]
  selectivity ratio: 5
[6]
  selectivity ratio: ≤ 6

## Cc1ccnc2c1NC(=O)c1cccnc1N2C1CC1 [NEVIRAPINE]
[13]
  EC50: > 15 µM
[14]
  EC50: > 15 µM
[1]
  CC50 at 120 h: > 15 µM
[10]
  EC50: > 15000 nM
[2]
  EC50: 0.28 µM
[4]
  EC50: > 15 µM
[8]
  EC50: 0.26 µM
[5]
  selectivity ratio: > 60
[9]
  CC50 at 120 h: > 14 µM

## Cc1cn([C@H]2C[C@H](N=[N+]=[N-])[C@@H](CO)O2)c(=O)[nH]c1=O [ZIDOVUDINE]
[14]
  EC50: > 7.48 µM
[1]
  CC50 at 120 h: > 7.48 µM
[2]
  EC50: 0.01 µM
[4]
  EC50: 0.008 µM
HuT78
  inhibition: Dose-dependent effect
[15]
  EC50: 30 nM
[5]
  selectivity ratio: > 748
[6]
  selectivity ratio: > 935

## CC(C)[C@H](NC(=O)c1ccccc1[Se][Se]c1ccccc1C(=O)N[C@H](C(=O)O)C(C)C)C(=O)O
[1]
  CC50 at 120 h: 136 µM
[2]
  EC50: 13.9 µM
[3]
  inhibition: Active
[4]
  EC50: 14.3 µM
HuT78
  inhibition: Dose-dependent effect
[5]
  selectivity ratio: 10
[6]
  selectivity ratio: 9

## COC(=O)C[C@H](NC(=O)c1ccccc1[Se][Se]c1ccccc1C(=O)N[C@@H](CC(=O)OC)C(=O)OC)C(=O)OC
[1]
  CC50 at 120 h: 9.74 µM
[2]
  EC50: ≥ 3.17 µM
[3]
  inhibition: Active
[4]
  EC50: ≥ 2.75 µM
[5]
  selectivity ratio: ≤ 3
[6]
  selectivity ratio: ≤ 3
